Experimental data taken from ChEMBL document CHEMBL2321652, “Design and synthesis of HIV-1 protease inhibitors for a long-acting injectable drug application” (Bioorg Med Chem Lett, 2013).

Test system: Human immunodeficiency virus 1
Experiment: Selectivity ratio of EC50 for Human immunodeficiency virus 1 3B clinical isolate harboring L10I/I13V/M46I/I50V/L63P/L76V protease mutant to EC50 for wild type Human immunodeficiency virus 1 3B
Assay type: functional
Settings: not given

| SMILES | Ratio EC50 |
| --- | --- |
| CC(C)CN(C[C@@H](O)[C@H](Cc1ccccc1)NC(=O)O[C@H]1CO[C@H]2OCC[C@H]21)S(=O)(=O)c1ccc(N)cc1 | 8 |
| COC(=O)N[C@H](C(=O)N[C@@H](Cc1ccc(-c2ccc(OC)nc2)cc1)[C@@H](O)C[C@@H](Cc1ccccc1F)C(=O)N[C@H]1c2cc(F)cc(C)c2OC[C@H]1O)C(C)(C)C | 2 |
| COC(=O)N[C@H](C(=O)N[C@@H](Cc1ccccc1)[C@@H](O)C[C@@H](Cc1ccccc1)C(=O)N[C@H]1c2ccccc2OC[C@H]1O)C(C)(C)C | <1 |
| COC(=O)N[C@H](C(=O)N[C@@H](Cc1ccccc1)[C@@H](O)CN(Cc1ccc(-c2ccccn2)cc1)NC(=O)[C@@H](NC(=O)OC)C(C)(C)C)C(C)(C)C [ATAZANAVIR] | <1 |

Test system: Human immunodeficiency virus 1
Experiment: Selectivity ratio of EC50 for Human immunodeficiency virus 1 3B clinical isolate harboring L10I/K20R/M36I/G48V/ I62V/A71V/V82A/I93L protease mutant to EC50 for wild type Human immunodeficiency virus 1 3B
Assay type: functional
Settings: not given

| SMILES | Ratio EC50 |
| --- | --- |
| CC(C)CN(C[C@@H](O)[C@H](Cc1ccccc1)NC(=O)O[C@H]1CO[C@H]2OCC[C@H]21)S(=O)(=O)c1ccc(N)cc1 | <1 |
| COC(=O)N[C@H](C(=O)N[C@@H](Cc1ccc(-c2ccc(OC)nc2)cc1)[C@@H](O)C[C@@H](Cc1ccccc1F)C(=O)N[C@H]1c2cc(F)cc(C)c2OC[C@H]1O)C(C)(C)C | <1 |
| COC(=O)N[C@H](C(=O)N[C@@H](Cc1ccccc1)[C@@H](O)C[C@@H](Cc1ccccc1)C(=O)N[C@H]1c2ccccc2OC[C@H]1O)C(C)(C)C | <1 |
| COC(=O)N[C@H](C(=O)N[C@@H](Cc1ccccc1)[C@@H](O)CN(Cc1ccc(-c2ccccn2)cc1)NC(=O)[C@@H](NC(=O)OC)C(C)(C)C)C(C)(C)C [ATAZANAVIR] | 9 |

Test system: not listed separately
Experiment: Cytotoxicity against human MT4 cells
Assay type: cell-based
Settings: not given

| SMILES | CC50 |
| --- | --- |
| CC(C)CN(C[C@@H](O)[C@H](Cc1ccccc1)NC(=O)O[C@H]1CO[C@H]2OCC[C@H]21)S(=O)(=O)c1ccc(N)cc1 | > 10000 nM |
| COC(=O)N[C@H](C(=O)N[C@@H](Cc1ccc(-c2ccc(OC)nc2)cc1)[C@@H](O)C[C@@H](Cc1ccccc1F)C(=O)N[C@H]1c2cccc(F)c2OC[C@H]1O)C(C)(C)C | > 10000 nM |
| COC(=O)N[C@H](C(=O)N[C@@H](Cc1ccc(-c2ccc(OC)nc2)cc1)[C@@H](O)C[C@@H](Cc1ccccc1F)C(=O)N[C@H]1c2cc(F)cc(C)c2OC[C@H]1O)C(C)(C)C | > 10000 nM |
| COC(=O)N[C@H](C(=O)N[C@@H](Cc1ccccc1)[C@@H](O)C[C@@H](Cc1ccccc1)C(=O)N[C@H]1c2ccccc2OC[C@H]1O)C(C)(C)C | > 10000 nM |
| COC(=O)N[C@H](C(=O)N[C@@H](Cc1ccccc1)[C@@H](O)CN(Cc1ccc(-c2ccccn2)cc1)NC(=O)[C@@H](NC(=O)OC)C(C)(C)C)C(C)(C)C [ATAZANAVIR] | > 10000 nM |

Test system: Human immunodeficiency virus 1
Experiment: Antiviral activity against wild type Human immunodeficiency virus 1 3B infected in human MT4 cells assessed as inhibition of viral replication in presence of 50% human serum
Settings: not given

| SMILES | EC50 |
| --- | --- |
| CC(C)CN(C[C@@H](O)[C@H](Cc1ccccc1)NC(=O)O[C@H]1CO[C@H]2OCC[C@H]21)S(=O)(=O)c1ccc(N)cc1 | 17 nM |
| COC(=O)N[C@H](C(=O)N[C@@H](Cc1ccc(-c2ccc(OC)nc2)cc1)[C@@H](O)C[C@@H](Cc1ccccc1F)C(=O)N[C@H]1c2cccc(F)c2OC[C@H]1O)C(C)(C)C | 6.9 nM |
| COC(=O)N[C@H](C(=O)N[C@@H](Cc1ccc(-c2ccc(OC)nc2)cc1)[C@@H](O)C[C@@H](Cc1ccccc1F)C(=O)N[C@H]1c2cc(F)cc(C)c2OC[C@H]1O)C(C)(C)C | 6.8 nM |
| COC(=O)N[C@H](C(=O)N[C@@H](Cc1ccccc1)[C@@H](O)C[C@@H](Cc1ccccc1)C(=O)N[C@H]1c2ccccc2OC[C@H]1O)C(C)(C)C | 19 nM |
| COC(=O)N[C@H](C(=O)N[C@@H](Cc1ccccc1)[C@@H](O)CN(Cc1ccc(-c2ccccn2)cc1)NC(=O)[C@@H](NC(=O)OC)C(C)(C)C)C(C)(C)C [ATAZANAVIR] | 13 nM |

Test system: not listed separately
Experiment: Drug metabolism in human liver microsomes at 1 uM after 15 mins
Assay type: ADME, Microsome
Settings: read-out: Drug metabolism
Outline: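 Human liver microsome incubation at 37 °C for 15 min with compound at 1 µM; turnover expressed as percent of compound metabolized.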

| SMILES | metabolised at 0.25 h, 1 µM |
| --- | --- |
| COC(=O)N[C@H](C(=O)N[C@@H](Cc1ccc(-c2ccc(OC)nc2)cc1)[C@@H](O)C[C@@H](Cc1ccccc1F)C(=O)N[C@H]1c2cccc(F)c2OC[C@H]1O)C(C)(C)C | 98% |
| COC(=O)N[C@H](C(=O)N[C@@H](Cc1ccc(-c2ccc(OC)nc2)cc1)[C@@H](O)C[C@@H](Cc1ccccc1F)C(=O)N[C@H]1c2cc(F)cc(C)c2OC[C@H]1O)C(C)(C)C | 17% |
| COC(=O)N[C@H](C(=O)N[C@@H](Cc1ccccc1)[C@@H](O)C[C@@H](Cc1ccccc1)C(=O)N[C@H]1c2ccccc2OC[C@H]1O)C(C)(C)C | 99% |

Test system: Human immunodeficiency virus 1
Experiment: Antiviral activity against Human immunodeficiency virus 1 3B clinical isolate harboring L10I/I13V/M46I/I50V/L63P/L76V protease mutant infected in human MT4 cells assessed as inhibition of viral replication
Assay type: functional, organism-based
Settings: not given
Outline: (§1)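 Inhibition of replication in MT4 cells infected with protease-mutant HIV-1 clinical isolates, reported as EC50. Each assay run in quadruplicate. Values are averages of at least two independent experiments, typically three to four. Cytotoxicity (CC50) was measured in parallel in MT4 cells.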

| SMILES | EC50 |
| --- | --- |
| COC(=O)N[C@H](C(=O)N[C@@H](Cc1ccc(-c2ccc(OC)nc2)cc1)[C@@H](O)C[C@@H](Cc1ccccc1F)C(=O)N[C@H]1c2cc(F)cc(C)c2OC[C@H]1O)C(C)(C)C | 3.3 nM |
| COC(=O)N[C@H](C(=O)N[C@@H](Cc1ccccc1)[C@@H](O)C[C@@H](Cc1ccccc1)C(=O)N[C@H]1c2ccccc2OC[C@H]1O)C(C)(C)C | 6 nM |

Test system: Human immunodeficiency virus 1
Experiment: Antiviral activity against Human immunodeficiency virus 1 3B clinical isolate harboring L10I/M46I/I64V/I84V/L90M/I93L protease mutant infected in human MT4 cells assessed as inhibition of viral replication
Assay type: functional, organism-based
Settings: not given
Outline: as §1

| SMILES | EC50 |
| --- | --- |
| CC(C)CN(C[C@@H](O)[C@H](Cc1ccccc1)NC(=O)O[C@H]1CO[C@H]2OCC[C@H]21)S(=O)(=O)c1ccc(N)cc1 | 12 nM |
| COC(=O)N[C@H](C(=O)N[C@@H](Cc1ccc(-c2ccc(OC)nc2)cc1)[C@@H](O)C[C@@H](Cc1ccccc1F)C(=O)N[C@H]1c2cc(F)cc(C)c2OC[C@H]1O)C(C)(C)C | 5.4 nM |
| COC(=O)N[C@H](C(=O)N[C@@H](Cc1ccccc1)[C@@H](O)C[C@@H](Cc1ccccc1)C(=O)N[C@H]1c2ccccc2OC[C@H]1O)C(C)(C)C | 19 nM |
| COC(=O)N[C@H](C(=O)N[C@@H](Cc1ccccc1)[C@@H](O)CN(Cc1ccc(-c2ccccn2)cc1)NC(=O)[C@@H](NC(=O)OC)C(C)(C)C)C(C)(C)C [ATAZANAVIR] | 57 nM |

Test system: not listed separately
Experiment: Plasma clearance in rat at 2 mg/kg, iv
Assay type: ADME, organism-based
Parameters: dose 2 mg/kg, route intravenous
Settings: not given
Outline: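 Single intravenous dose of 2 mg/kg in rats. The formulation is typically 1 mg/mL in PEG400/ethanol/saline (70/20/10). Clearance values are averages from two or three animals. High is >3 L/h/kg (>70% liver blood flow) and low is <1.3 L/h/kg (<30%).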

| SMILES | clearance |
| --- | --- |
| COC(=O)N[C@H](C(=O)N[C@@H](Cc1ccc(-c2ccc(OC)nc2)cc1)[C@@H](O)C[C@@H](Cc1ccccc1F)C(=O)N[C@H]1c2cccc(F)c2OC[C@H]1O)C(C)(C)C | 88.3 mL/min/kg |
| COC(=O)N[C@H](C(=O)N[C@@H](Cc1ccc(-c2ccc(OC)nc2)cc1)[C@@H](O)C[C@@H](Cc1ccccc1F)C(=O)N[C@H]1c2cc(F)cc(C)c2OC[C@H]1O)C(C)(C)C | 26.7 mL/min/kg |
| COC(=O)N[C@H](C(=O)N[C@@H](Cc1ccccc1)[C@@H](O)C[C@@H](Cc1ccccc1)C(=O)N[C@H]1c2ccccc2OC[C@H]1O)C(C)(C)C | 66.7 mL/min/kg |

Test system: Human immunodeficiency virus 1
Experiment: Selectivity ratio of EC50 for Human immunodeficiency virus 1 3B clinical isolate harboring L10I/M46I/I64V/I84V/L90M/I93L protease mutant to EC50 for wild type Human immunodeficiency virus 1 3B
Assay type: functional
Settings: not given

| SMILES | Ratio EC50 |
| --- | --- |
| CC(C)CN(C[C@@H](O)[C@H](Cc1ccccc1)NC(=O)O[C@H]1CO[C@H]2OCC[C@H]21)S(=O)(=O)c1ccc(N)cc1 | 2 |
| COC(=O)N[C@H](C(=O)N[C@@H](Cc1ccc(-c2ccc(OC)nc2)cc1)[C@@H](O)C[C@@H](Cc1ccccc1F)C(=O)N[C@H]1c2cc(F)cc(C)c2OC[C@H]1O)C(C)(C)C | 3 |
| COC(=O)N[C@H](C(=O)N[C@@H](Cc1ccccc1)[C@@H](O)C[C@@H](Cc1ccccc1)C(=O)N[C@H]1c2ccccc2OC[C@H]1O)C(C)(C)C | 2 |
| COC(=O)N[C@H](C(=O)N[C@@H](Cc1ccccc1)[C@@H](O)CN(Cc1ccc(-c2ccccn2)cc1)NC(=O)[C@@H](NC(=O)OC)C(C)(C)C)C(C)(C)C [ATAZANAVIR] | 8 |

Test system: Human immunodeficiency virus 1
Experiment: Antiviral activity against Human immunodeficiency virus 1 3B clinical isolate harboring L10I/K20R/M36I/G48V/ I62V/A71V/V82A/I93L protease mutant infected in human MT4 cells assessed as inhibition of viral replication
Assay type: functional, organism-based
Settings: not given
Outline: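 Each assay run in quadruplicate. Values are averages of at least two independent experiments, typically three to four. Cytotoxicity (CC50) was measured in parallel in MT4 cells.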

| SMILES | EC50 |
| --- | --- |
| CC(C)CN(C[C@@H](O)[C@H](Cc1ccccc1)NC(=O)O[C@H]1CO[C@H]2OCC[C@H]21)S(=O)(=O)c1ccc(N)cc1 | 2.4 nM |
| COC(=O)N[C@H](C(=O)N[C@@H](Cc1ccc(-c2ccc(OC)nc2)cc1)[C@@H](O)C[C@@H](Cc1ccccc1F)C(=O)N[C@H]1c2cc(F)cc(C)c2OC[C@H]1O)C(C)(C)C | 1.5 nM |
| COC(=O)N[C@H](C(=O)N[C@@H](Cc1ccccc1)[C@@H](O)C[C@@H](Cc1ccccc1)C(=O)N[C@H]1c2ccccc2OC[C@H]1O)C(C)(C)C | 7 nM |

Test system: Human immunodeficiency virus 1
Experiment: Antiviral activity against wild type Human immunodeficiency virus 1 3B infected in human MT4 cells assessed as inhibition of viral replication
Assay type: functional, organism-based
Settings: not given
Outline: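 EC50 values are averages of at least two independent experiments (typically three to four), each run in quadruplicate. For the serum-shifted line, the same antiviral assay includes 50% human serum, used as a functional measure of plasma protein binding.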

| SMILES | EC50 |
| --- | --- |
| COC(=O)N[C@H](C(=O)N[C@@H](Cc1ccc(-c2ccc(OC)nc2)cc1)[C@@H](O)C[C@@H](Cc1ccccc1F)C(=O)N[C@H]1c2cccc(F)c2OC[C@H]1O)C(C)(C)C | 2.8 nM |
| COC(=O)N[C@H](C(=O)N[C@@H](Cc1ccc(-c2ccc(OC)nc2)cc1)[C@@H](O)C[C@@H](Cc1ccccc1F)C(=O)N[C@H]1c2cc(F)cc(C)c2OC[C@H]1O)C(C)(C)C | 1.8 nM |
| COC(=O)N[C@H](C(=O)N[C@@H](Cc1ccccc1)[C@@H](O)C[C@@H](Cc1ccccc1)C(=O)N[C@H]1c2ccccc2OC[C@H]1O)C(C)(C)C | 10 nM |
| COC(=O)N[C@H](C(=O)N[C@@H](Cc1ccccc1)[C@@H](O)CN(Cc1ccc(-c2ccccn2)cc1)NC(=O)[C@@H](NC(=O)OC)C(C)(C)C)C(C)(C)C [ATAZANAVIR] | 6.8 nM |
